According to article PMC6218153 (Journal of Alzheimer's Disease Reports, 2018):
Marks after values point to notes of the source that are not given here. Where no end group is shown, it is not given here.

Assay: PK study in plasma and CSF after single IV, SC or IN dose
Type: in vivo, rat
Outline: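 Cannulated rats (jugular vein, intracisternal; n = 6/route) received a single dose in PBS: IV or SC ~11 mg/kg over 1 min, or IN ~5.5 mg/kg, 10 μL per nostril at 6-min intervals over 18 min. K2EDTA plasma was taken pre-dose to 165 min and CSF pre-dose to 150/180 min. LC/MS/MS (ESI+, 1007.55 > 876.35) with noncompartmental PK; CL = Dose/AUC. CSF ratio = dose-normalised CSF AUC relative to IV.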

DEEEDEEL [P8, DEEEDEEL]
P8 concentration in plasma (IN 5.5 mg/kg single dose, 5 min, Rat 1): 137 ng/mL
P8 concentration in plasma (IN 5.5 mg/kg single dose, 5 min, Rat 2): 262 ng/mL
P8 concentration in plasma (IN 5.5 mg/kg single dose, 5 min, Rat 3): 191 ng/mL
P8 concentration in CSF (IN 5.5 mg/kg single dose, 10 min, Rat 2): 3.09 ng/mL
P8 concentration in CSF (IN 5.5 mg/kg single dose, 10 min, Rat 3): 32.8 ng/mL
P8 concentration in plasma (IN 5.5 mg/kg single dose, 15 min, Rat 1): 102 ng/mL
P8 concentration in plasma (IN 5.5 mg/kg single dose, 15 min, Rat 2): 234 ng/mL
P8 concentration in plasma (IN 5.5 mg/kg single dose, 15 min, Rat 3): 150 ng/mL
P8 concentration in plasma (IN 5.5 mg/kg single dose, 25 min, Rat 1): 60.8 ng/mL
P8 concentration in plasma (IN 5.5 mg/kg single dose, 25 min, Rat 2): 123^b ng/mL
P8 concentration in plasma (IN 5.5 mg/kg single dose, 25 min, Rat 3): 90.6 ng/mL
P8 concentration in CSF (IN 5.5 mg/kg single dose, 30 min, Rat 2): 1.03 ng/mL
P8 concentration in CSF (IN 5.5 mg/kg single dose, 30 min, Rat 3): 1.95 ng/mL
P8 concentration in plasma (IN 5.5 mg/kg single dose, 35 min, Rat 1): 53.7 ng/mL
P8 concentration in plasma (IN 5.5 mg/kg single dose, 35 min, Rat 2): 85.9 ng/mL
P8 concentration in plasma (IN 5.5 mg/kg single dose, 35 min, Rat 3): 66.0 ng/mL
P8 concentration in plasma (IN 5.5 mg/kg single dose, 50 min, Rat 1): 66.1 ng/mL
P8 concentration in plasma (IN 5.5 mg/kg single dose, 50 min, Rat 2): 67.7 ng/mL
P8 concentration in plasma (IN 5.5 mg/kg single dose, 50 min, Rat 3): 45.1 ng/mL
P8 concentration in CSF (IN 5.5 mg/kg single dose, 60 min, Rat 1): 1.18 ng/mL
P8 concentration in CSF (IN 5.5 mg/kg single dose, 60 min, Rat 2): 0.632 ng/mL
P8 concentration in CSF (IN 5.5 mg/kg single dose, 60 min, Rat 3): 1.28 ng/mL
P8 concentration in plasma (IN 5.5 mg/kg single dose, 70 min, Rat 1): 37.6 ng/mL
P8 concentration in plasma (IN 5.5 mg/kg single dose, 70 min, Rat 2): 55.3 ng/mL
P8 concentration in plasma (IN 5.5 mg/kg single dose, 70 min, Rat 3): 32.1 ng/mL
P8 concentration in plasma (IN 5.5 mg/kg single dose, 90 min, Rat 1): 32.2 ng/mL
P8 concentration in plasma (IN 5.5 mg/kg single dose, 90 min, Rat 2): 42.8 ng/mL
P8 concentration in plasma (IN 5.5 mg/kg single dose, 90 min, Rat 3): 20.7 ng/mL
P8 concentration in CSF (IN 5.5 mg/kg single dose, 100 min, Rat 1): 0.537 ng/mL
P8 concentration in CSF (IN 5.5 mg/kg single dose, 100 min, Rat 2): 2.39 ng/mL
P8 concentration in CSF (IN 5.5 mg/kg single dose, 100 min, Rat 3): 0.532 ng/mL
P8 concentration in plasma (IN 5.5 mg/kg single dose, 110 min, Rat 1): 26.0 ng/mL
P8 concentration in plasma (IN 5.5 mg/kg single dose, 110 min, Rat 2): 27.0 ng/mL
P8 concentration in plasma (IN 5.5 mg/kg single dose, 110 min, Rat 3): 13.9 ng/mL
P8 concentration in plasma (IN 5.5 mg/kg single dose, 130 min, Rat 1): 33.2 ng/mL
P8 concentration in plasma (IN 5.5 mg/kg single dose, 130 min, Rat 2): 15.0 ng/mL
P8 concentration in plasma (IN 5.5 mg/kg single dose, 130 min, Rat 3): 14.3 ng/mL
P8 concentration in CSF (IN 5.5 mg/kg single dose, 150 min, Rat 1): 0.581 ng/mL
P8 concentration in CSF (IN 5.5 mg/kg single dose, 150 min, Rat 3): 1.16 ng/mL
P8 concentration in plasma (IN 5.5 mg/kg single dose, 165 min, Rat 1): 32.7 ng/mL
P8 concentration in plasma (IN 5.5 mg/kg single dose, 165 min, Rat 2): 14.9 ng/mL
P8 concentration in plasma (IN 5.5 mg/kg single dose, 165 min, Rat 3): 17.1 ng/mL
P8 concentration in plasma (IV 11.0 mg/kg single dose, 5 min, Rat 1): 102,000 ng/mL
P8 concentration in plasma (IV 11.0 mg/kg single dose, 5 min, Rat 2): 45,300 ng/mL
P8 concentration in plasma (IV 11.0 mg/kg single dose, 5 min, Rat 3): 43,600 ng/mL
P8 concentration in CSF (IV 11.0 mg/kg single dose, 10 min, Rat 2): 50.1^c ng/mL
P8 concentration in CSF (IV 11.0 mg/kg single dose, 10 min, Rat 3): 85.7^c ng/mL
P8 concentration in plasma (IV 11.0 mg/kg single dose, 15 min, Rat 2): 12,600 ng/mL
P8 concentration in plasma (IV 11.0 mg/kg single dose, 15 min, Rat 3): 8,460 ng/mL
P8 concentration in plasma (IV 11.0 mg/kg single dose, 25 min, Rat 1): 4,250 ng/mL
P8 concentration in plasma (IV 11.0 mg/kg single dose, 25 min, Rat 2): 5,650 ng/mL
P8 concentration in plasma (IV 11.0 mg/kg single dose, 25 min, Rat 3): 3,230 ng/mL
P8 concentration in CSF (IV 11.0 mg/kg single dose, 30 min, Rat 1): 42.5 ng/mL
P8 concentration in CSF (IV 11.0 mg/kg single dose, 30 min, Rat 2): 48.2^c ng/mL
P8 concentration in CSF (IV 11.0 mg/kg single dose, 30 min, Rat 3): 39.3 ng/mL
P8 concentration in plasma (IV 11.0 mg/kg single dose, 35 min, Rat 1): 2,160 ng/mL
P8 concentration in plasma (IV 11.0 mg/kg single dose, 35 min, Rat 2): 2,710 ng/mL
P8 concentration in plasma (IV 11.0 mg/kg single dose, 35 min, Rat 3): 1,770 ng/mL
P8 concentration in plasma (IV 11.0 mg/kg single dose, 50 min, Rat 1): 878 ng/mL
P8 concentration in plasma (IV 11.0 mg/kg single dose, 50 min, Rat 2): 1,190 ng/mL
P8 concentration in plasma (IV 11.0 mg/kg single dose, 50 min, Rat 3): 713 ng/mL
P8 concentration in CSF (IV 11.0 mg/kg single dose, 60 min, Rat 1): 22.8 ng/mL
P8 concentration in CSF (IV 11.0 mg/kg single dose, 60 min, Rat 2): 17.8 ng/mL
P8 concentration in CSF (IV 11.0 mg/kg single dose, 60 min, Rat 3): 16.9 ng/mL
P8 concentration in plasma (IV 11.0 mg/kg single dose, 70 min, Rat 1): 392 ng/mL
P8 concentration in plasma (IV 11.0 mg/kg single dose, 70 min, Rat 2): 313 ng/mL
P8 concentration in plasma (IV 11.0 mg/kg single dose, 70 min, Rat 3): 199 ng/mL
P8 concentration in CSF (IV 11.0 mg/kg single dose, 100 min, Rat 1): 10.7 ng/mL
P8 concentration in CSF (IV 11.0 mg/kg single dose, 100 min, Rat 2): 8.69 ng/mL
P8 concentration in CSF (IV 11.0 mg/kg single dose, 100 min, Rat 3): 4.08 ng/mL
P8 concentration in plasma (IV 11.0 mg/kg single dose, 110 min, Rat 1): 93.1 ng/mL
P8 concentration in plasma (IV 11.0 mg/kg single dose, 110 min, Rat 2): 36.4 ng/mL
P8 concentration in plasma (IV 11.0 mg/kg single dose, 110 min, Rat 3): 39.8 ng/mL
P8 concentration in plasma (IV 11.0 mg/kg single dose, 130 min, Rat 1): 42.0 ng/mL
P8 concentration in plasma (IV 11.0 mg/kg single dose, 130 min, Rat 2): 18.3 ng/mL
